# Measured values: PubChem BioAssay AID504382 (The Scripps Research Institute Molecular Screening Center, 2011)
# Out of some 2,500 compounds screened, about 460 (18%) were called active.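 How the source made its calls: active means mean activation above a cutoff of low control average plus 3 SD from the earlier screen (cut at about 12% in these data); inactive means the rest.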 These entries were drawn from the full list.
# Test: compound fluorescence interference without thin filaments, confirmation, artefact control for cardiac RTF calcium sensitizer project, biochemical (AID 504382)
# Conditions: IANBD fluorescence interference counterscreen, buffer, EC20 Ca2+; at 7.2 µM; active compounds read high; scaled: EC20 calcium 0, EC100 calcium 100
# Method in brief: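 Medium: MOPS buffer, 190 mM, with KCl, MgCl2, EGTA, NTA, DTT, pH 7.20; Dosing: one dose of 7.2 µM, 0.7% DMSO; Probe or stimulus: calcium at EC20 level, 0.472 mM final; Incubation: 15 min, 25 °C; Evaluation: compound fluorescence interference relative to control well signal range; Signal: fluorescence, 480/540 nm.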
row,Compound,fluorescence artifact activation
1,CSc1ccc(Cl)c(C(=O)NNC(=O)c2csc(N3CCOCC3)n2)c1,2.41% (inactive)
2,CC(CC(=O)N1CCc2ccccc21)n1cccn1 (stereo unspecified),0.19% (inactive)
3,COc1ccc(Sc2ccc(-c3nc4cnccn4c3NC3CCCCC3)cc2OC)cc1,0.04% (inactive)
4,Cc1noc(C)c1NC(=O)N(C)C[C@H]1Oc2c(NS(=O)(=O)c3cccs3)cccc2C(=O)N([C@H](C)CO)C[C@@H]1C,-0.07% (inactive)
5,Cc1ccccc1N(CC(N)=O)S(C)(=O)=O,-0.02% (inactive)
6,Cc1ccc(NC(=O)CO/N=C/c2ccc(N(C)C)cc2)cc1,0.03% (inactive)
7,Cc1cc(N/C=C\c2nnnn2-c2ccc(F)cc2)no1,233% (active)
8,Clc1ccccc1/C=N/NC1=Nc2cccc3cccc1c23,0.08% (inactive)
9,CC(C)(CO)NCC#Cc1ccccc1,-0.01% (inactive)
10,CC(=O)Nc1ccc(S(=O)(=O)N2CCN3CCCC3C2)cc1 (stereo unspecified),-0.04% (inactive)
11,NS(=O)(=O)c1ccc(-c2ccc(/C=C3\SC(=S)N(C4CCS(=O)(=O)C4)C3=O)o2)cc1 (stereo unspecified),3.08% (inactive)
12,Nc1ccc2c3c(cccc13)C(=O)N(c1ccccc1)C2=O,0.18% (inactive)
13,Cc1ccc(Cn2c(O)c(N=NC(=S)Nc3ccccc3F)c3cc(S(=O)(=O)N4CCOCC4)ccc32)cc1,5.72% (inactive)
14,O=C(NC1CCCCC1)C(c1ccc(F)cc1)N(Cc1ccccc1)C(=O)CN1C(=O)c2ccccc2S1(=O)=O (stereo unspecified),27.8% (active)
15,CCN1/C(=C/c2ccc3cc(C)ccc3[n+]2CC)Sc2cc(C)ccc21,0.41% (inactive)
16,C=CCn1c(O)c(CN2CCN(Cc3ccccc3)CC2)c(C)c(C#N)c1=O,0.03% (inactive)
17,N#Cc1c(NC(=O)/C=C/C(=O)O)sc2c1CCN(Cc1ccccc1)C2,0.08% (inactive)
18,Cc1cccc(NC2=Nc3ccccc3N3C2=Nc2c(c(C)nn2-c2ccccc2)C3c2ccc(O)c(O)c2)c1 (stereo unspecified),96.4% (active)
19,COc1cccc(CNC(=O)C2CCCN(c3nc4ccccc4o3)C2)c1 (stereo unspecified),0.08% (inactive)
20,COc1cccc(CN2CCNC(=O)C2CC(=O)N(C)Cc2cnccn2)c1OC (stereo unspecified),0.09% (inactive)
21,O/C(=C\c1nc2ccccc2[nH]1)c1cccs1,0% (inactive)
22,N#C/C(=C\c1coc2ccc(O)cc2c1=O)C(=O)Nc1nc2ccccc2s1,1.92% (inactive)
23,CCn1cc(C(=O)NCCC(=O)NCCO)c(=O)c2cc3c(cc21)OCO3,9.79% (inactive)
24,CCN(CC(=O)Nc1ccccc1C(F)(F)F)C(=O)c1ccc(-n2nc(C)c(CCC(=O)OC)c2C)cc1,8.41% (inactive)

row,Compound,fluorescence artifact activation
1,O=C(COc1ccccc1F)NC1CC1,10.7% (inactive)
2,Cc1nnc(NC(=O)CS(=O)(=O)Cc2ccccc2)s1,-0.07% (inactive)
3,CCC(=O)Nc1ccc(NC(=S)NC(=O)c2oc3ccccc3c2C)cc1,0.25% (inactive)
4,Cc1cccc2cc3c(N)c(C(=O)N4CCc5ccccc54)sc3nc12,-0.06% (inactive)
5,CCN(CC)c1ccc(/C=N/OCC(=O)Nc2cccc(C)c2)cc1,0.61% (inactive)
6,CN1CCN(c2nc3c(c(=O)n(C)c(=O)n3C)n2Cc2ccccc2F)CC1,0.14% (inactive)
7,Cc1ccc(OCCCC(=O)NC2CCCCC2)cc1,0% (inactive)
8,CSc1ccc(C2C(C(=O)c3ccco3)=C(O)C(=O)N2c2nnc(SC)s2)cc1 (stereo unspecified),7.57% (inactive)
9,COc1ccccc1C(=O)Nc1ccc(OC(C)C(=O)N2CCOCC2)cc1 (stereo unspecified),822% (active)
10,CN1C(=O)c2cccc3c(N)ccc(c23)C1=O,0.17% (inactive)
11,CC(=O)c1ccc(NC(=O)C2CCCN(S(=O)(=O)c3c(C)[nH]c(=O)[nH]c3=O)C2)cc1 (stereo unspecified),20.3% (active)
12,Cn1c(=O)cc(N)n(Cc2ccccc2)c1=O,14.3% (active)
13,O=C(NN1C(=O)c2ccccc2NC1c1ccco1)c1ccccc1 (stereo unspecified),0.03% (inactive)
14,O=S(=O)(/N=C(/Nc1nc2ccccc2s1)c1ccccc1)c1ccc(F)cc1,0.13% (inactive)
15,CN(C)c1ccc(/C=C2\CCC/C(=C\c3ccccc3)C2=O)cc1,0.02% (inactive)
16,CC(=O)N(C(C)=O)N1C(=O)c2cccc3c(N4CCOCC4)ccc(c23)C1=O,0.01% (inactive)
17,COCCCn1c(=O)/c(=C\c2cccc(OC)c2OC)s/c1=C(/C#N)C(=O)Nc1ccc(C(=O)O)cc1,2.82% (inactive)
18,O=C1/C(=C/c2ccc(Br)cc2)Oc2cc(O)ccc21,17.9% (active)
19,COc1ccc(OCCNC(=O)c2ccc(C)cc2)cc1,6.32% (inactive)
20,Cc1cc(C)n(-c2ccc(C(=O)O)cc2)n1,0.39% (inactive)
21,O=C([O-])c1ccccc1-[n+]1c(-c2ccccc2)cc(-c2ccccc2)cc1-c1ccccc1,0% (inactive)
22,COCC(=O)NC1CCN(S(=O)(=O)c2cccc(C(C)=O)c2)CC1,3.2% (inactive)
23,Cc1ccc(N=C2NC(=O)/C(=C/c3cccnc3)S2)cc1C,0.55% (inactive)
24,CCN(CC)Cc1c(O)ccc2c1O/C(=C\C=C\c1ccccc1)C2=O,0.87% (inactive)

row,Compound,fluorescence artifact activation
1,COc1cccc(C2CC(c3ccccc3)n3ncnc3N2)c1 (stereo unspecified),7.41% (inactive)
2,CC(C)(C)c1cc(NCc2ccccn2)n2ncc(-c3ccc(Cl)cc3)c2n1,0.93% (inactive)
3,Cc1ccc(CNC(=O)c2ccc(S(=O)(=O)N3CCCCC3)cc2)cc1,-0.06% (inactive)
4,CC(C(=O)c1ccc(Br)cc1)[n+]1cccc2ccccc21 (stereo unspecified),11.8% (active)
5,COC(=O)c1sccc1NC(=O)CSCC(=O)O,0.05% (inactive)
6,O=C(CS(=O)(=O)c1cn(Cc2ccc(F)cc2)c2ccccc12)N1CCOCC1,-0.02% (inactive)
7,CCn1cc(/C=C/c2cc[n+](C)cc2)c2ccccc21,0.09% (inactive)
8,CC(C(=O)O)N1C(=O)/C(=C/c2cccn2C)SC1=S (stereo unspecified),6.16% (inactive)
9,COC(=O)[C@@H]1C[C@@]2(O)[C@H](O)[C@H](O)[C@H](O)C[C@H]2N1C/C=C/c1ccccc1,2.09% (inactive)
10,COc1ccc2[nH]c(C)c(CCN(Cc3cccs3)C(=S)Nc3ccc(F)cc3)c2c1,1.01% (inactive)
11,Cn1cc(/C=C2\SC(=S)N(N3CCOCC3)C2=O)c2ccccc21,0.4% (inactive)
12,CC(=O)c1cc(NC(=O)c2ccccc2)c(=O)oc1/C=C/N(C)C,0.09% (inactive)
13,CCOC(=O)C1(Cc2cccc(OC)c2)CCCN(Cc2nccn2CC)C1 (stereo unspecified),0.29% (inactive)
14,Cc1cc(O)c(CN(C)C)c2c1C(=O)/C(=C/c1ccco1)O2,0% (inactive)
15,O=C(c1ccccc1Nc1ccc(SC(F)F)cc1)N1CCCCC1,0.06% (inactive)
16,CCCCn1c(N)c(N(CC(C)C)C(=O)Cc2ccc(S(=O)(=O)N3CCOCC3)s2)c(=O)[nH]c1=O,3.01% (inactive)
17,CCOC(=O)N1CCC(Nc2cccc(SC)c2)CC1,97.8% (active)
18,COc1cc(NC(=O)CSc2nc3ccccc3n2-c2ccccc2)c(C)cc1[N+](=O)[O-],0.03% (inactive)
19,CCN1C(=O)/C(=C/C=C2/SCCN2C)SC1=S,10.2% (inactive)
20,COc1ccc(/C=C2\Oc3cc(OCC(=O)N4CCC(C(=O)O)CC4)ccc3C2=O)c(OC)c1,84% (active)
21,O=C(O)CN1C(=O)c2cccc3c(Br)ccc1c23,53.6% (active)
22,Cc1ccnc(NC(=O)c2ccc(Br)s2)c1,0.08% (inactive)
23,COC(=O)c1cc(NC(=O)c2ccccc2)c(=O)oc1/C=C/Nc1ccc(Oc2ccccc2)cc1,18.6% (active)
24,C/C(O)=c1/ccc2cccc3nc(C)nc1c23,13.3% (active)

row,Compound,fluorescence artifact activation
1,Cc1ccc(NC(=O)COC(=O)/C=C/c2c(C)nn(-c3ccc(F)cc3)c2Cl)cc1F,0.01% (inactive)
2,COCCNC(=O)/C(C#N)=C/c1ccc(N2CCOCC2)o1,-0.05% (inactive)
3,Cc1ccc(/C=C2/NC(=O)N(Cc3ccccc3)C2=O)s1,0.01% (inactive)
4,CN(CC(=O)Nc1ccccc1Cl)C(=O)c1cc(=O)[nH]c2ccccc12,17.4% (active)
5,O=C(c1ccc(COc2ccccc2Br)o1)N1N=C(C(F)F)CC1(O)C(F)F (stereo unspecified),8.57% (inactive)
6,CCCN1CCc2c(sc(NC(=S)NC(=O)c3ccccc3)c2C#N)C1,11.1% (inactive)
7,CCCS(=O)(=O)N1CCC(C(=O)NCCCN2CCC(Cc3ccccc3)CC2)CC1,0.05% (inactive)
8,CC(=O)Nc1ccc(NC(=O)C(C)OC(=O)/C(C#N)=C/c2ccc(N(C)C)cc2)cc1 (stereo unspecified),2.64% (inactive)
9,CCn1cc(Cl)c(C(=O)NNC(=O)CCn2cc([N+](=O)[O-])cn2)n1,-0.04% (inactive)
10,COC1=CC2(O)CCCC2=CC1=O (stereo unspecified),0.15% (inactive)
11,Cc1ccc(O)c(C(=O)c2cc(C#N)c(=O)n(-c3nccs3)c2)c1,0.06% (inactive)
12,CC(=O)Nc1ccc(Nc2cc(N(C)C)c3nonc3c2[N+](=O)[O-])cc1,33.2% (active)
13,CCN1/C(=C/c2ccc3cc(C)ccc3[n+]2CC)Sc2ccccc21,15.3% (active)
14,Cc1ccc(N=Nc2c(O)[nH]c3ccc(F)cc23)cc1,6.29% (inactive)
15,Cc1ccc(Cn2cc(CCC(=O)O)c3ccccc32)cc1,2.34% (inactive)
16,O=C(c1ccncc1)N(Cc1ccccc1)Cc1nc2ccccc2c(=O)[nH]1,0.03% (inactive)
17,CCOC(=O)c1cccc(NC(=O)CSc2nc(N)cc(N)n2)c1,-0.04% (inactive)
18,CCN1/C(=C\C=C(C(C)=O)C(C)=O)Sc2ccccc21,0.42% (inactive)
19,CCN(CC)c1ccc2cc(-c3nnc(-c4ccccc4)o3)c(=O)oc2c1,43.7% (active)
20,C[C@H](CO)N1C[C@H](C)[C@@H](CN(C)Cc2ccncc2)Oc2c(NS(=O)(=O)c3ccc(F)cc3)cccc2C1=O,0.19% (inactive)
21,COc1ccc(CNc2nn[nH]n2)cc1OC,2.6% (inactive)
22,CCOC(=O)c1sc(-c2ccc(F)cc2)cc1NC(=O)Nc1ccccc1OC,7.09% (inactive)
23,O=C(Cc1ccccc1)Nn1c(O)c(/C=C2\C=Nc3ccccc32)sc1=S,29.4% (active)
24,COc1cc(NC(=O)CSc2ccccc2)c(C(=O)O)cc1OC,3.35% (inactive)
